Measurements reported in ChEMBL document CHEMBL4765319, “Identification of a new series of flavopiridol-like structures as kinase inhibitors with high cytotoxic potency” (Eur J Med Chem, 2020).
Each block holds one compound with its values, some of them ahead of it.

Legend:
SK-OV-3 = experiment: Antiproliferative activity against human SKOV3 cells assessed as reduction in cell viability incubated for 72 hrs by CellTiter-Blue fluorescence assay; details: SK-OV-3, 72 h
Sus scrofa [1] = organism: Sus scrofa; experiment: Inhibition of porcine GSK3alpha/beta assessed as residual activity at 1 uM in presence of ATP by ADP-glo luminescent assay relative to control
In short: (§1)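 Porcine brain GSK3α/β, native and affinity-purified. Assayed by ADP-Glo luminescence with 10 μM ATP and 0.010 μg/μl GS-1 peptide substrate. Buffer A: 10 mM MgCl2, 1 mM EGTA, 1 mM DTT, 25 mM Tris-HCl pH 7.5, 50 μg/ml heparin. Compound tested at 10 or 1 μM. Result is % of maximal activity versus DMSO control, mean of n = 2.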

Sus scrofa [2] = organism: Sus scrofa; experiment: Inhibition of porcine GSK3alpha/beta assessed as residual activity at 10 uM in presence of ATP by ADP-glo luminescent assay relative to control
In short: as §1

CDK9/cyclin T1 = CDK9/cyclin T1 (Homo sapiens, UniProt P50750); experiment: Inhibition of human CDK9/cyclin T in presence of ATP by ADP-glo luminescent assay; type: protein-complex assay
In short: (§2)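 Human kinases tested over roughly 0.0003–10 μM by ADP-Glo luminescence with 10 μM ATP, in duplicate. IC50 is taken from dose-response curves.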

Leishmania major [3] = experiment: Inhibition of Leishmania major CK1 assessed as residual activity at 10 uM in presence of ATP by ADP-glo luminescent assay relative to control
Plasmodium falciparum [4] = experiment: Inhibition of Plasmodium falciparum GSK3 assessed as residual activity at 1 uM in presence of ATP by ADP-glo luminescent assay relative to control
In short: (§3)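 Recombinant P. falciparum GSK3, bacterially expressed, in buffer A (10 mM MgCl2, 1 mM EGTA, 1 mM DTT, 25 mM Tris-HCl pH 7.5, 50 μg/ml heparin). Substrate 0.010 μg/μl GS-1 peptide, 10 μM ATP, ADP-Glo luminescence. Compound at 10 or 1 μM; % residual activity vs DMSO control, mean n = 2.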

NCI-N87 = experiment: Antiproliferative activity against human NCI-N87 cells assessed as reduction in cell viability incubated for 72 hrs by CellTiter-Blue fluorescence assay; details: NCI-N87, 72 h
Plasmodium falciparum [5] = experiment: Inhibition of Plasmodium falciparum GSK3 assessed as residual activity at 10 uM in presence of ATP by ADP-glo luminescent assay relative to control
In short: as §3

[6] = biological target: T1, Cyclin-dependent kinase 5/CDK5 activator 1 (Homo sapiens) (UniProt Q00535+Q15078); experiment: Inhibition of human CDK5/p25 assessed as residual activity at 1 uM in presence of ATP by ADP-glo luminescent assay relative to control; type: protein-complex assay
In short: (§4)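 Human kinases assayed by ADP-Glo luminescence with 10 μM ATP, compound at 10 or 1 μM. Activity is expressed as % of maximal activity relative to a DMSO control, mean n = 2.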

[7] = biological target: T2, CDK2/Cyclin A2 (Homo sapiens) (UniProt P24941+P20248); experiment: Inhibition of human CDK2/cyclin A assessed as residual activity at 10 uM in presence of ATP by ADP-glo luminescent assay relative to control; type: protein-complex assay
In short: as §4

[8] = biological target: T3, Glycogen synthase kinase-3 beta (Homo sapiens, UniProt P49841); experiment: Inhibition of human GSK3beta in presence of ATP by ADP-glo luminescent assay
In short: as §2
Target sequence in this assay (P49841 whole entry): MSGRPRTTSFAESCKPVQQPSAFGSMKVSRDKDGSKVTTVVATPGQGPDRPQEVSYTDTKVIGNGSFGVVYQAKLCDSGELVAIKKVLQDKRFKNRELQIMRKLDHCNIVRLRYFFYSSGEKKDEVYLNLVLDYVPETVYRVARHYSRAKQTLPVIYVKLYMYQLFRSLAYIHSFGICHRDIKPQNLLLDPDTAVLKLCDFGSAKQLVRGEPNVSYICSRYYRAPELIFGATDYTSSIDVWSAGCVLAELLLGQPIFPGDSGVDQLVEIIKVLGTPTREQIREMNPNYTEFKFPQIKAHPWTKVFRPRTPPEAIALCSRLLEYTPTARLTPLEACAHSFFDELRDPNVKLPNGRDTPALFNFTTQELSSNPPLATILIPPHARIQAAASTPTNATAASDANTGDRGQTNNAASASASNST

Sus scrofa [9] = organism: Sus scrofa; experiment: Inhibition of porcine CK1delta/epsilon assessed as residual activity at 10 uM in presence of ATP by ADP-glo luminescent assay relative to control
K562 = experiment: Antiproliferative activity against human K562 cells assessed as reduction in cell viability incubated for 72 hrs by CellTiter-Blue resazurin fluorescence assay; details: K562, 72 h
SK-BR-3 = experiment: Antiproliferative activity against human SK-BR-3 cells assessed as reduction in cell viability incubated for 72 hrs by CellTiter-Blue fluorescence assay; details: SK-BR-3, 72 h
Sus scrofa [10] = organism: Sus scrofa; experiment: Inhibition of porcine CK1delta/epsilon assessed as residual activity at 1 uM in presence of ATP by ADP-glo luminescent assay relative to control
MIA PaCa-2 = experiment: Antiproliferative activity against human MIA PaCa-2 cells assessed as reduction in cell viability incubated for 72 hrs by CellTiter-Blue fluorescence assay; details: MIA PaCa-2, 72 h
[11] = biological target: T3, Glycogen synthase kinase-3 beta; experiment: Inhibition of human GSK3beta assessed as residual activity at 1 uM in presence of ATP by ADP-glo luminescent assay relative to control
In short: as §4
Target sequence in this assay (P49841 whole entry, looked up): as the sequence (P49841 whole entry) above

[12] = biological target: T2, CDK2/Cyclin A2 (Homo sapiens); experiment: Inhibition of human CDK2/cyclin A assessed as residual activity at 1 uM in presence of ATP by ADP-glo luminescent assay relative to control; type: protein-complex assay
In short: as §4

[13] = biological target: T4, CDK9/cyclin T1 (Homo sapiens) (UniProt O60563+P50750); experiment: Inhibition of human CDK9/cyclin T assessed as residual activity at 10 uM in presence of ATP by ADP-glo luminescent assay relative to control; type: protein-complex assay
In short: as §4

[14] = biological target: T4, CDK9/cyclin T1 (Homo sapiens); experiment: Inhibition of human CDK9/cyclin T assessed as residual activity at 1 uM in presence of ATP by ADP-glo luminescent assay relative to control; type: protein-complex assay
In short: as §4

Leishmania major [15] = experiment: Inhibition of Leishmania major CK1 assessed as residual activity at 1 uM in presence of ATP by ADP-glo luminescent assay relative to control
[16] = biological target: T3, Glycogen synthase kinase-3 beta; experiment: Inhibition of human GSK3beta assessed as residual activity at 10 uM in presence of ATP by ADP-glo luminescent assay relative to control
In short: as §4
Target sequence in this assay (P49841 whole entry, looked up): as the sequence (P49841 whole entry) above

CDK2/Cyclin A2 = CDK2/Cyclin A2 (Homo sapiens, UniProt P24941); experiment: Inhibition of human CDK2/cyclin A in presence of ATP by ADP-glo luminescent assay; type: protein-complex assay
In short: as §2

[17] = biological target: T1, Cyclin-dependent kinase 5/CDK5 activator 1 (Homo sapiens); experiment: Inhibition of human CDK5/p25 assessed as residual activity at 10 uM in presence of ATP by ADP-glo luminescent assay relative to control; type: protein-complex assay
In short: as §4

PC-3 = experiment: Antiproliferative activity against human PC-3 cells assessed as reduction in cell viability incubated for 72 hrs by CellTiter-Blue fluorescence assay; details: PC-3, 72 h
[18] = biological target: Cyclin-dependent kinase 5/CDK5 activator 1 (Homo sapiens, UniProt Q00535); experiment: Inhibition of human CDK5/p25 in presence of ATP by ADP-glo luminescent assay; type: protein-complex assay
In short: as §2

HCT-116 = experiment: Antiproliferative activity against human HCT-116 cells assessed as reduction in cell viability incubated for 72 hrs by CellTiter-Blue fluorescence assay; details: HCT-116, 72 h

Chain of CDK9/cyclin T1 (O60563 whole entry): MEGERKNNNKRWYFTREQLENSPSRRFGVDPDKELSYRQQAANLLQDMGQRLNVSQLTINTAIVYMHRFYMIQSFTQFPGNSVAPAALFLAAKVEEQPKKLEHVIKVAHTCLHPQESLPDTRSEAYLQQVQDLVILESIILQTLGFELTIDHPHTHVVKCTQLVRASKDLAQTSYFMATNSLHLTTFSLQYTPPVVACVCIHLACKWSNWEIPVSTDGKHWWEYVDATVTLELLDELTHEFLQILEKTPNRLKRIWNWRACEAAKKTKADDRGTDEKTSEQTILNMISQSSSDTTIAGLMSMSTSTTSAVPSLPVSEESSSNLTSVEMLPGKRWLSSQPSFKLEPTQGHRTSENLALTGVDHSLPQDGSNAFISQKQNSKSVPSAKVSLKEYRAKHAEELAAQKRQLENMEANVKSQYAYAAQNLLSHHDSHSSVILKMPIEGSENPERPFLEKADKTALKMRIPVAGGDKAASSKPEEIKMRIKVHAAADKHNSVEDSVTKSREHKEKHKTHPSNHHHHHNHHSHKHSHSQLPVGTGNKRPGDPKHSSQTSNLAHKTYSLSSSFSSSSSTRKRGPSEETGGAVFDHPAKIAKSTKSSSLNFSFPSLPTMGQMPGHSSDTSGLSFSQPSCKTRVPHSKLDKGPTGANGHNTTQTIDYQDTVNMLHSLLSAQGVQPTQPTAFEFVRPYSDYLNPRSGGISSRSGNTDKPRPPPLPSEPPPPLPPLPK
Chain of CDK9/cyclin T1 (P50750 whole entry): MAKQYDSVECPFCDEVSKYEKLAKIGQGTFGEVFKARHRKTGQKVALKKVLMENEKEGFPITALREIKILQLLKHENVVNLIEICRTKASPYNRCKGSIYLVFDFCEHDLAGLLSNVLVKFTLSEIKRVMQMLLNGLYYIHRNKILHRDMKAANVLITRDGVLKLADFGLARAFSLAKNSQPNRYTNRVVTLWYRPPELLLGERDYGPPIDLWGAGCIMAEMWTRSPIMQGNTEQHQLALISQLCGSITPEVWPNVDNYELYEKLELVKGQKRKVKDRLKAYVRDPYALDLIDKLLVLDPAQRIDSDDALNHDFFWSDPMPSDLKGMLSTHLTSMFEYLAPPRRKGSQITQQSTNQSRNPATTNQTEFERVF
Chain of Cyclin-dependent kinase 5/CDK5 activator 1 (Q00535 whole entry): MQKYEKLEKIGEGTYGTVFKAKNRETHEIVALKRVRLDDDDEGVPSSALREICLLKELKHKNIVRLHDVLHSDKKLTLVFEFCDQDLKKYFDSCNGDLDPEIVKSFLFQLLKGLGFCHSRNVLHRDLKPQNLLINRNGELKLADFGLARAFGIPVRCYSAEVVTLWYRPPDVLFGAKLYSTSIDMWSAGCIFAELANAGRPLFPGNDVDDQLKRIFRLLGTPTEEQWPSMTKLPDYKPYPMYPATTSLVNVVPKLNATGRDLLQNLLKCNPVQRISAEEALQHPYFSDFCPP
Chain of Cyclin-dependent kinase 5/CDK5 activator 1 (Q15078 whole entry, further chain): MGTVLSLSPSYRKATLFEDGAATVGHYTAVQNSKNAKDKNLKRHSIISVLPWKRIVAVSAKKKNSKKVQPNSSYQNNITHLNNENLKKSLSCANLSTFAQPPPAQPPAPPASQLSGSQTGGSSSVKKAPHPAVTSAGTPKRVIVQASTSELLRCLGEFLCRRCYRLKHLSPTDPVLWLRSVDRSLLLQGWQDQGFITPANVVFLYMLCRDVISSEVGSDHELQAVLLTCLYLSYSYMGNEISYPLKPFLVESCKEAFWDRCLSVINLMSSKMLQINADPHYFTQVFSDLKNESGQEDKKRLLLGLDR
T1 sequence (Q00535 whole entry): as the sequence (Q00535 whole entry) above
T1 sequence (Q15078 99-307 partner limits assumed): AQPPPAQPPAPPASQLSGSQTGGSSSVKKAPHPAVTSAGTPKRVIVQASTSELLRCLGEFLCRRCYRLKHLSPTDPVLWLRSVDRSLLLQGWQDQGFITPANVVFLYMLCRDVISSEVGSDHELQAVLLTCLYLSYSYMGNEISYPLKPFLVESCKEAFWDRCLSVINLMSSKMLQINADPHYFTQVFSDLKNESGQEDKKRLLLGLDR

SMILES: CC(=O)OC[C@@H]1O[C@@H](Sc2ccc(-c3cc(=O)c4c(O)cc(O)c(C5=CCN(C)CC5)c4o3)cc2)[C@@H](OC(C)=O)[C@H](OC(C)=O)[C@H]1OC(C)=O
IC50 (SK-OV-3): > 10000 nM

SMILES: CN1CC=C(c2c(O)cc(O)c3c(=O)cc(-c4ccc(Sc5nc6ccccc6[nH]5)cc4)oc23)CC1
Activity (Sus scrofa [1]): 36%
Activity (Sus scrofa [2]): 11%
IC50 (CDK9/cyclin T1): 8 nM
Activity (Leishmania major [3]): 40%
Activity (Plasmodium falciparum [4]): 85%
IC50 (NCI-N87): 183 nM
Activity (Plasmodium falciparum [5]): 54%
Activity [6]: 14%
Activity [7]: 5%
IC50 [8]: 117 nM
Activity (Sus scrofa [9]): 69%
IC50 (K562): 194 nM
IC50 (SK-BR-3): 254 nM
Activity (Sus scrofa [10]): 91%
IC50 (MIA PaCa-2): 852 nM
IC50 (SK-OV-3): 595 nM
Activity [11]: 6%
Activity [12]: 35%
Activity [13]: 10%
Activity [14]: 8%
Activity (Leishmania major [15]): 99%
Activity [16]: -8%
IC50 (CDK2/Cyclin A2): 162 nM
Activity [17]: 4%
IC50 (PC-3): 742 nM
IC50 [18]: 121 nM
IC50 (HCT-116): 293 nM

SMILES: CN1CC=C(c2c(O)cc(O)c3c(=O)cc(-c4ccc(Sc5ncccn5)cc4)oc23)CC1
IC50 (SK-OV-3): > 10000 nM

SMILES: CN1CC=C(c2c(O)cc(O)c3c(=O)cc(-c4ccc(Nc5ccccc5)cc4)oc23)CC1
IC50 (SK-OV-3): 1200 nM

SMILES: CN1CC=C(c2c(O)cc(O)c3c(=O)cc(-c4ccc(Sc5ccc6ccccc6n5)cc4)oc23)CC1
IC50 (SK-OV-3): 3800 nM

SMILES: CN1CC=C(c2c(O)cc(O)c3c(=O)cc(-c4ccc(Sc5ncccn5)cc4Cl)oc23)CC1
IC50 (SK-OV-3): > 10000 nM

Second part, led by results:

IC50 (SK-OV-3): > 10000 nM
SMILES: CN1CC=C(c2c(O)cc(O)c3c(=O)cc(-c4ccc(Sc5ccc(C(=O)NO)cn5)cc4)oc23)CC1

IC50 (SK-OV-3): > 10000 nM
SMILES: CN1CC=C(c2c(O)cc(O)c3c(=O)cc(-c4ccc(Sc5ccc(C(=O)O)cn5)cc4)oc23)CC1

Activity (Sus scrofa [1]): 43%
Activity (Sus scrofa [2]): 4%
IC50 (CDK9/cyclin T1): 15 nM
Activity (Leishmania major [3]): 35%
Activity (Plasmodium falciparum [4]): > 100%
Activity (Plasmodium falciparum [5]): 64%
Activity [6]: 42%
Activity [7]: 22%
IC50 [8]: 216 nM
Activity (Sus scrofa [9]): 48%
IC50 (K562): 36 nM
IC50 (SK-BR-3): 66.6 nM
Activity (Sus scrofa [10]): 86%
IC50 (MIA PaCa-2): 361 nM
IC50 (SK-OV-3): 333 nM
Activity [11]: 14%
Activity [12]: 46%
Activity [13]: 3%
Activity [14]: 2%
Activity (Leishmania major [15]): 81%
Activity [16]: 4%
IC50 (CDK2/Cyclin A2): 1560 nM
Activity [17]: 14%
IC50 (PC-3): 326 nM
IC50 [18]: 550 nM
IC50 (HCT-116): 170 nM
SMILES: CN1CC=C(c2c(O)cc(O)c3c(=O)cc(-c4ccc(Sc5nc6ccccc6[nH]5)cc4Cl)oc23)CC1
IC50 (NCI-N87): 12 nM

IC50 (SK-OV-3): 2330 nM
SMILES: CC(=O)OC[C@@H]1O[C@@H](Sc2ccc(-c3cc(=O)c4c(O)cc(O)c(C5=CCN(C)CC5)c4o3)c(Cl)c2)[C@@H](OC(C)=O)C(OC(C)=O)C1OC(C)=O (single isomer, unassigned)

Activity (Sus scrofa [1]): 41%
Activity (Sus scrofa [2]): 8%
IC50 (CDK9/cyclin T1): 14 nM
Activity (Leishmania major [3]): 57%
Activity (Plasmodium falciparum [4]): 80%
Activity (Plasmodium falciparum [5]): 79%
Activity [6]: 41%
Activity [7]: 25%
IC50 [8]: 160 nM
Activity (Sus scrofa [9]): 41%
IC50 (K562): 345 nM
IC50 (SK-BR-3): 249 nM
Activity (Sus scrofa [10]): 83%
IC50 (MIA PaCa-2): 361 nM
IC50 (SK-OV-3): 344 nM
Activity [11]: 31%
Activity [12]: 51%
Activity [13]: -4%
Activity [14]: -2%
Activity (Leishmania major [15]): 68%
Activity [16]: -3%
IC50 (CDK2/Cyclin A2): 349 nM
Activity [17]: 26%
IC50 (PC-3): 276 nM
IC50 [18]: 284 nM
IC50 (HCT-116): 219 nM
SMILES: CN1CC=C(c2c(O)cc(O)c3c(=O)cc(-c4ccc(Sc5nc6ccccc6n5C)cc4)oc23)CC1
IC50 (NCI-N87): 391 nM
